The text below walks through data of ChEMBL document CHEMBL4376884, “Toward a Rational Design of Polyamine-Based Zinc-Chelating Agents for Cancer Therapies” (J Med Chem, 2020).

Assay [1] deals with LN-229. Put plainly: Antiproliferative activity against human LN229 cells assessed as reduction in cell viability at 10 uM incubated for 48 hrs in presence of Zn2+ ion by MTT assay. The format is functional, cell-based. Summed up: (§1)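 LN229 and PC3 cells plated, then 24 h later given 10 µM compound with or without 15 µM ZnCl2, CuCl2, FeCl2 or FeCl3 for 48 h. Medium replaced, MTT (12 mM solution) added for 4 h, formazan dissolved in DMSO, absorbance read at 540 nm. Percent viable versus untreated; mean ± SD of three experiments in triplicate.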

The nature of assay [2]: Metal chelating activity assessed as Zn2+-compound complex formation by measuring stability constant for ZnL(OH) using pre-Zn2+-complexed compound (ZnL) in 0.15M NaCl and hydroalcoholic solutions (H2O/EtOH 70:30) at 298.1K by potentiometric titration analysis. Summed up: (§2)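 Glass-electrode potentiometric titration with an Ag/AgCl reference in saturated KCl. The electrode was calibrated as an [H+] probe against standardized HCl with CO₂-free NaOH, using Gran's method (pKw 13.73(1)). Range was pH 2.0–11.0, with metal and ligand at 1×10⁻³ to 5×10⁻³ M in 1:1 ratio. At least two curves per compound were merged and fitted with HYPERQUAD.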

The test system of assay [3] is PC-3. Description: Cell cycle arrest in human PC3 cells assessed as cell accumulation at S phase at 10 uM incubated for 24 hrs by propidium iodide staining based flow cytometry analysis relative to control. The format is functional. On the technique in general: A flow cytometer gives signals particle by particle.
Assay [4] has as its system LN-229. Put plainly: Inhibition of colony formation in human LN229 cells at 10 uM incubated for 4 hrs by crystal violet staining based colony counting method. The format is functional, cell-based. Summed up:
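LN229 and PC3 cells treated for 4 h with compound (10 µM) or with etoposide (30 µM positive control), washed, trypsinized and replated at 3000 cells per 60-mm plate. Colonies grown 7–10 days, fixed and stained with 0.5% crystal violet in 70% ethanol, and counted. Reported as percent of control; four independent experiments, each in duplicate.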

A short description of assay [5]: Metal chelating activity assessed as Zn2+-compound complex formation by measuring stability constant for ZnL in 0.15M NaCl and hydroalcoholic solutions (H2O/EtOH 70:30) at 298.1K by potentiometric titration analysis. The essentials: as §2
In assay [6] the test system is LN-229. Description: Cell cycle arrest in human LN229 cells assessed as cell accumulation at S phase at 10 uM incubated for 24 hrs by propidium iodide staining based flow cytometry analysis relative to control. The assay is classed as functional.
For assay [7], the system named is MCF7. Put plainly: Antiproliferative activity against human MCF7 cells assessed as reduction in cell viability at 10 uM incubated for 48 hrs by cell titer-glo assay. The format is functional, cell-based. The essentials:
(§3)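 Cells plated and treated 24 h later with 10 µM compound for 48 h; viable cells quantified by CellTiter-Glo ATP luminescence. Expressed as percentage of viable cells relative to untreated; mean ± SD of three independent experiments, each in triplicate.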
Background: ATP-based viability assays read luminescence as a measure of living cells.

Assay [8] has as its system PC-3. Put plainly: Cell cycle arrest in human PC3 cells assessed as cell accumulation at G2/M phase at 10 uM incubated for 48 hrs by propidium iodide staining based flow cytometry analysis relative to control. The format is functional.
The test system of assay [9] is LN-229. Put plainly: Cell cycle arrest in human LN229 cells assessed as cell accumulation at G1 phase at 10 uM incubated for 24 hrs by propidium iodide staining based flow cytometry analysis relative to control. The assay is classed as functional.
Assay [10] can be described thus: Metal chelating activity assessed as Zn2+-compound complex formation by measuring stability constant for ZnL(OH) in 0.15M NaCl and hydroalcoholic solutions (H2O/EtOH 70:30) at 298.1K by potentiometric titration analysis. The essentials: as §2
A short description of assay [11]: Metal chelating activity assessed as Zn2+-compound complex formation at physiological pH 7.4 by quantum mechanical studies. The essentials: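 Zn2+ complexes modelled by DFT, B3LYP, gas phase. Basis set def2-SV(P), with MDF10 Stuttgart-Dresden effective core potential for Zn and Grimme dispersion correction. Vibrational frequencies and zero-point correction computed for each minimum.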

Assay [12] deals with LN-229. Put plainly: Induction of cellular senescence in human LN229 cells assessed as increase in beta-gal-positive cells at 10 uM incubated for 24 hrs by X-Gal staining based microscopic assay relative to control. The format is functional.
For assay [13], the system named is PC-3. Description: Induction of cellular senescence in human PC3 cells assessed as flattened cells at 10 uM incubated for 24 hrs by phase contrast microscopy. The format is functional, cell-based. Summed up: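 LN229 and PC3 cells, 12×10^4 per well in 6-well plates, treated with 10 µM compound for 24 h. Senescence-associated β-gal staining: fixed in 2% formaldehyde/0.2% glutaraldehyde for 10 min at RT, stained with 1 mg/mL X-gal at 37 °C for 24 h without CO2. Blue cells counted in at least 10 fields at 10x and given as percent of total; four independent experiments. Morphology viewed by phase contrast at ×100.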

The test system of assay [14] is U-87 MG. Description: Cell cycle arrest in human U87MG cells assessed as increase in cell accumulation at G0/G1 phase at 10 uM incubated for 24 hrs by propidium iodide staining based flow cytometry analysis. The assay is classed as functional. The note with it: U-87MG ATCC.
Assay [15] has as its system PC-3. Description: Induction of apoptosis in human PC3 cells at 10 uM incubated for 24 to 48 hrs by annexin V-FITC and propidium iodide staining based flow cytometric analysis. The format is functional, cell-based.
In assay [16] the test system is SW480. Put plainly: Antiproliferative activity against human SW480 cells assessed as reduction in cell viability at 10 uM incubated for 48 hrs by cell titer-glo assay. The assay is classed as functional, cell-based. The essentials: as §3
For assay [17], the system named is PC-3. Put plainly: Antiproliferative activity against human PC3 cells assessed as reduction in cell viability at 10 uM incubated for 48 hrs in presence of Fe3+ ion by MTT assay. The format is functional, cell-based. Summed up: as §1
On the technique in general: Tetrazolium dyes change colour on reduction, which living cells bring about.

The subject of assay [18] is Granta-519. Put plainly: Antiproliferative activity against human GRANTA-519 cells assessed as reduction in cell viability at 10 uM incubated for 48 hrs by cell titer-glo assay. The assay is classed as functional, cell-based. The essentials:
as §3

Assay [19] is described as follows: Metal chelating activity assessed as Zn2+-compound complex formation by measuring stability constant for ZnHL using pre-Zn2+-complexed compound (ZnL) in 0.15M NaCl at 298.1K by potentiometric titration analysis. Summed up:
as §2

Assay [20] is described as follows: Metal chelating activity assessed as Zn2+-compound complex formation by measuring stability constant for ZnHL in 0.15M NaCl at 298.1K by potentiometric titration analysis. The essentials:
as §2

Assay [21] in a line: Metal chelating activity assessed as Zn2+-compound complex formation by measuring stability constant for ZnL(OH) using pre-Zn2+-complexed compound (ZnL) in 0.15M NaCl at 298.1K by potentiometric titration analysis. The essentials:
as §2

The nature of assay [22]: Metal chelating activity assessed as Zn2+-compound complex formation by measuring stability constant for ZnL(OH) in 0.15M NaCl at 298.1K by potentiometric titration analysis. Summed up: as §2
Assay [23] in a line: Metal chelating activity assessed as Zn2+-compound complex formation by measuring stability constant for ZnL in 0.15M NaCl at 298.1K by potentiometric titration analysis. The essentials:
as §2

The source made the active and inactive calls. The calls are words filed in the database; no cut-off is given here. Bounds are passed on as bounds.

On to `CN(CCNCc1ccccn1)CCNCc1ccccn1`, for which, in assay [1], the result was inactive. Also, the log K is -10.6 in assay [2], 13.4 in [5] and 2.81 in assay [10]. In addition, the Activity in assay [3] was 9.2%; in assay [6], 15.6%; in [8], 16%; in assay [9] it was 62.1%; in [11] it was more than 99%. Moreover, the inhibition result in assay [4] is “inactive”. Also, the result in [7], in [12], in assay [13], in assay [14], in assay [15] and in assay [16] was Active. The outcome in [17] and in assay [18] was Active.

Regarding `c1ccc(CNCCN(CCNCc2ccccn2)Cc2ccc3ccccc3c2)nc1`, in [1], the result was inactive. For the same molecule, the log K in assay [19] is 3.65; in assay [20], 16.7; in [21], -10.8; in assay [22] it was 2.25; in [23], 13. For the same molecule, the Activity in assay [3] was 8.9%; in assay [6] it was 14.8%; in [8], 14.1%; in assay [9], 63.1%; in [11], more than 99%; in assay [12], 90%. The inhibition entry in [4] was “inactive”. Moreover, the outcome in assay [7], in assay [13], in [14], in assay [15], in [16] and in assay [17] was Active. Moreover, the result in assay [18] was Active.
